Results published in the array DNA melting data of Ke et al. (doi:10.1101/2024.01.08.574731).

Key:
[1] = melting temperature; fluorescence melt of hairpins on a sequencing array, two-state fit, raised by 9.35 °C to match UV melts; settings: sodium 0.088 M
Outline: (§1)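 Melting temperature and folding enthalpy were derived from bootstrapped two-state fits. The fitted temperatures were raised by 9.35 °C to agree with UV melts, and four replicates were combined by inverse variance. The underlying data were Cy3 fluorescence images of library hairpins, with annealed Cy3 and quencher oligos, on a sequenced MiSeq flow cell in 50 mM Na-HEPES pH 8.0, 25 mM NaCl, taken in 2.5 °C steps up to 60 °C, normalised to pre-quench Cy3 and to control constructs.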

[2] = folding enthalpy; higher = less favourable; fluorescence melt of hairpins on a sequencing array, two-state fit; settings: sodium 0.088 M
Outline: as §1

| Sequence | Tm [1] [°C] | folding enthalpy [2] [kcal/mol] |
| --- | --- | --- |
| GAAAAGGAAACTTTTC ((((((....)))))) | 39.7 | -25.2 |
| GATCGTCACAACGATC ((((((....)))))) | 56.9 | -39.3 |
| GATCCCTGTCGGGATC ((((((....)))))) | 60 | -35 |
| GCAACCGAAAGGTGATGC ((((((....)))..))) | 43.2 | -18.5 |
| GCGAACGGAAACACTCGC ((((..(....)..)))) | 32.3 | -21.9 |
| GCTATGCGAAAGCACGGC ((..(((....)))..)) | 41.4 | -17.7 |
| GTTACGGGAAACTGTAAC (((((.(....).))))) | 45.6 | -32.7 |
| GATCGGGACACCGATC ((((((....)))))) | 66 | -38.4 |
| GTAGTCCCGAAAGGGTAC (((..(((....)))))) | 31.5 | -10.8 |
| GAATGCGAAAGCACCTTC ((((((....)))..))) | 33.2 | -11.2 |
| GCCTGCGGAAACGTAGGC ((((.((....)).)))) | 58 | -28 |
| GGCGGCACGAAAGTGGCC (((..(((....)))))) | 52 | -11.6 |
| GATCCTTTAAAGGATC ((((((....)))))) | 53.4 | -40.9 |
| GTTTTGCCGAAAGGCAAC (((..(((....)))))) | 36 | -8.44 |
| GGCGCCGAAAGGCACGCC ((((((....)))..))) | 63.4 | -15.7 |
| GGCGAGACGAAAGTCGCC (((..(((....)))))) | 59.4 | -13.8 |
| GATCACCATGTGATC ((((((...)))))) | 59.2 | -33 |
| GTGATCCGAAAGGACCAC (((.(((....))).))) | 51.8 | -34.6 |
| GCTTACGAAAGTATGAGC ((((((....)))..))) | 34.7 | -20.5 |

| Sequence | Tm [1] [°C] | folding enthalpy [2] [kcal/mol] |
| --- | --- | --- |
| GAGTAGCGAAAGCTCCTC (((.(((....))).))) | 39.5 | -20 |
| GCGATCGAAAGATTACGC ((((((....)))..))) | 42 | -30.4 |
| GCTAGCGGAAACGCTGGC ((.((((....)))).)) | 60.3 | -33.3 |
| GTCTTCGAAAGAACAGAC ((((((....)))..))) | 28.3 | -16.6 |
| GATCGATTCATCGATC ((((((....)))))) | 59.3 | -39.9 |
| GGACGCGGAAACGCATCC (((.(((....))).))) | 48.9 | -26.3 |
| GTGACACGAAAGTGCCAC (((.(((....))).))) | 56.3 | -40.1 |
| GATCGCCTGAGCGATC ((((((....)))))) | 68.7 | -29.1 |
| GGTTCGGGAAACCGAGTC (..((((....))))..) | 36.5 | -13.1 |
| GGGCCTCCGAAAGGACCC (((..(((....)))))) | 50.1 | -21.2 |
| GATCGAGTCTTCGATC ((((((....)))))) | 58.4 | -37.6 |
| GCTAAGCGAAAGCGAAGC (((..((....))..))) | 63 | -26.7 |
| GGCCGCGAAAGCGTGGCC ((((((....)))..))) | 69.2 | -22.8 |
| GTAATCGAAAGATTAC ((((((....)))))) | 53.3 | -48.2 |
| GTATTTCGAAAGAAGTAC (((.(((....))).))) | 40.4 | -34.3 |
| GTTCGCGGAAACGTGAGC (.((.((....)).)).) | 41.3 | -22.4 |
| GATATAGGAAACTGTATC ((((.((....)).)))) | 34.6 | -21.4 |
| GCACCTCGAAAGAGCTGC (((.(((....))).))) | 42.2 | -25.5 |
